STAT3 inh: inhibitors of IL-6 induced STAT3 signaling; U3A cells, IL-6 STAT3-luciferase reporter, luminescence; host cell line lacks STAT1; inhibition, % at 5.5 µM; 0.89% of 190,000 active; AID 862;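 active means inhibition above the mean inhibition across all screened compounds plus 3 SD, cut at about 44% in these data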;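 further: 0% = DMSO only wells and 100% = 100 µM nifuroxazide control wells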
STAT1 inh-1: inhibitors of IFN-gamma induced STAT1 signaling; NIH 3T3 STAT1-luciferase reporter, luminescence; inhibition, % at 5.5 µM; 0.35% of 200,000 active; AID 920;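 active means inhibition above a set limit, the mean inhibition across all tested compounds plus 3 SD, cut at about 34% in these data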;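 further: 0% = IFN-gamma with DMSO and 100% = IFN-gamma with 300 µM nifuroxazide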
STAT3 act: STAT3 signaling activation; activation (% of control), % at 5.6 µM; 0.91% of 190,000 active; U3A cells, IL-6 STAT3-luciferase reporter, luminescence; 100% = signal with IL-6 EC80 alone;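 active means activation above the screen-wide mean of compound activation plus 3 SD, cut at about 130% in these data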;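 further: 0% = background luminescence of wells with medium and substrate only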
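Material: human U3A cells carrying STAT3-luciferase construct. Measured by: reporter luminescence signal. Timing: compound 1 h, then IL-6 6 h at 37 °C.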
NF-kB neuron act: compounds increasing NF-kB expression in human neuronal cells | NF-kB reporter expression; hits give high values | AID 1239 | 1.6% of 190,000 active | fold change at 12.5 µM; in the data active means fold change above about 3.3
APP 5'UTR act: APP 5'UTR luciferase reporter activation. SH-SY5Y APP 5'UTR luciferase reporter, luminescence; zero percent = DMSO vehicle wells. activation, % at 2 µM. 1% of 190,000 active. AID 1276;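 active means activation above a set limit, based on mean plus 3 SD of controls, cut at about 140% in these data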
STAT1 act: increases IFN-gamma driven STAT1 reporter signal. NIH 3T3 STAT1-luciferase reporter, luminescence; 100% = IFN-gamma alone, no compound. activation (% of control), % at 5.5 µM. 2.6% of 200,000 active. AID 932;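 active means activation above the screen-wide mean activation plus 3 SD, cut at about 130% in these data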;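 further: raw ratio to IFN-gamma control signal so 100% means no change and 0% no light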
STAT1 inh-2: confirmation of STAT1 signaling inhibitors. shares compounds with STAT1 inh-1. NIH 3T3 STAT1-luciferase reporter, IFN-gamma, luminescence. inhibition, % at 5.5 µM. 55% of 200 active;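 active means triplicate mean inhibition exceeding the hit cutoff computed for the primary STAT1 screen, cut at about 35% in these data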;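 further: 0% = DMSO with IFN-gamma and 100% = 300 µM nifuroxazide with IFN-gamma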
NFkB inh STAT1ct: inhibits NF-kappaB, counter-screen to STAT1 inhibitors. shares compounds with STAT1 inh-1. HEK293T NF-kB luciferase reporter, TNF-alpha induced, luminescence. inhibition, % at 5.7 µM. 30% of 200 active;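 active means inhibition above the mean of solvent-only control wells plus 3 SD of those wells, cut at about 15% in these data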;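 further: 0% = DMSO with TNF-alpha and 100% = MG-132 control with TNF-alpha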
STAT3 inh 2: counter-screen for STAT1 inhibitors: STAT3 inhibition; shares compounds with STAT1 inh-1; U3A cells, IL-6 STAT3 luciferase reporter, luminescence; cells lacking STAT1; 20% of 200 active; inhibition, % at 5.7 µM;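 active means inhibition above the mean of solvent-only control wells plus 3 SD, set per campaign, cut at about 25% in these data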;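 further: 0% = IL-6 plus DMSO and 100% = IL-6 plus nifuroxazide control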
STAT1 activ conf: STAT1 activation, confirmation assay; shares compounds with STAT1 act; NIH 3T3 STAT1-luciferase reporter, IFN-gamma potentiation, luminescence; 100% = IFN-gamma EC80 alone, no compound; activation (% of control), % at 5.7 µM; 97% of 1,200 active;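 active means activation above a set limit carried over from the earlier primary STAT1 screen, cut at about 140% in these data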;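 further: simple ratio to median IFN-gamma plus DMSO wells so 0% means no light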
NFkB act STAT1ct: counter-screen for STAT1 activators: NF-kappaB activation; 43% of 1,200 active; HEK293T NF-kB luciferase reporter, TNF-alpha stimulated, luminescence; 100% = TNF-alpha with vehicle only; AID 1306; shares compounds with STAT1 act; activation (% of control), % at 5.7 µM;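 active means activation above the mean of solvent-only control wells plus 3 SD, set per campaign, cut at about 130% in these data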;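 further: TNF-alpha given at a submaximal dose yielding about 80% of full reporter signal; values are well signal over median control so 100% means no change and 0% no light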
STAT3 act 2: human STAT3 activation in STAT1 activator counter-screen | U3A cells STAT3-luciferase reporter, IL-6, luminescence; cells lack STAT1; 100 = IL-6 alone, no compound effect | shares compounds with STAT1 act | activation (% of control), % at 5.7 µM | 46% of 1,200 active;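 active means activation above the solvent-only control well mean plus 3 SD, set per plate batch, cut at about 110% in these data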;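 further: 0% = no luminescence and 100% = median IL-6 plus DMSO wells; higher means more STAT3 reporter activation so hits are non-selective activators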
The depositor's hits bear a star; / = no result shown. A selection: hits, their analogues and other compounds. The true share with any hit is near 5.1%.

SMILES	STAT3 inh	STAT1 inh-1	STAT3 act	NF-kB neuron act	APP 5'UTR act	STAT1 act	STAT1 activ conf	NFkB act STAT1ct	STAT3 act 2	others
c1ccc(-c2[nH]c(-c3ccccc3)[n+](CC3CO3)c2-c2ccccc2)cc1 (centres undefined)	2.6	-4.4	96.6	1.27	-5.9	104.0	/	/	/
Cc1ccc(OP(=O)(NC(C)c2ccccc2)Oc2ccc(C)cc2)cc1 (centres undefined)	-10.0	-5.8	112.8	1.04	10.5	103.9	/	/	/
Nc1ccccc1C(=O)OCC(=O)N1CCc2ccccc21	3.9	-57.2	96.7	2.24	13.4	153.5*	168.5*	116.4	96.7
CC(=O)c1ccc2c(c1)OCO2	15.9	7.2	96.0	1.18	-3.7	93.5	/	/	/
CC(=O)Nc1ccccc1C(=O)OCC(=O)c1ccc2c(c1)OCCO2	-5.6	-82.9	110.1	0.63	76.9	175.2*	203.1*	120.4	115.9*
CC1NCCC2(O)CCCCC12 (centres undefined)	5.1	-4.6	97.7	1.44	-1.6	102.5	/	/	/
CCC1CCCCN1CC(=O)c1ccc(OC(F)F)cc1 (centres undefined)	-3.2	1.4	102.3	0.91	4.7	98.7	/	/	/
C[C@H]1C[C@@H](C)C(=O)[C@@H]([C@H](O)CC2CC(=O)NC(=O)C2)C1	/	83.9*	/	2.96	-45.2	22.8	/	/	/	STAT1 inh-2=41.5*;NFkB inh STAT1ct=76.3*;STAT3 inh 2=90.8*
O=c1c2ccccc2nc(/C=C/c2ccc([N+](=O)[O-])o2)n1-c1ccc(O)cc1	25.2	-245.7	80.8	1.62	-80.3	326.0*	175.1*	154.3*	101.4
CC(=O)Nc1ccccc1C(=O)OCc1ccc(F)cc1	3.0	-83.1	104.2	0.97	6.0	174.6*	124.5	109.0	97.5
N=C1c2ccccc2CN1CC(=O)c1ccccc1	-12.5	-90.6	106.4	7.81*	142.9*	182.4*	153.9*	129.9	119.0*
N#CSCC(=O)N1c2ccccc2CCc2ccccc21	-1.4	4.9	101.3	1.12	-19.0	95.7	/	/	/
